Results on ten molecules are retold here after ChEMBL document CHEMBL3044975, “Hybrid ubiquinone: novel inhibitor of mitochondrial complex I” (Biochim Biophys Acta, 2002).

Structures are written as SMILES.

T1 sequence (P03887 whole entry): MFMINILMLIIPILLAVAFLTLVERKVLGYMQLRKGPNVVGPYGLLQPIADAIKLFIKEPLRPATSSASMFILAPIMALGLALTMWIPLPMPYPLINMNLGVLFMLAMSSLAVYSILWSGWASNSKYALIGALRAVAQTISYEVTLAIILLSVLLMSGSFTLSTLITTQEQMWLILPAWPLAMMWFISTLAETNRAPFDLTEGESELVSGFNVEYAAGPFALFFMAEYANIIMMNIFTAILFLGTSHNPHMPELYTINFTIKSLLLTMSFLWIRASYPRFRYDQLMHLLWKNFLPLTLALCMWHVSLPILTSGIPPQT

For the first assay, the target named is T1, NADH-ubiquinone oxidoreductase chain 1 (Bos taurus, UniProt P03887). The assay is described as follows: Inhibition of Bos taurus (bovine) mitochondrial complex 1 assessed as reduction in enzyme activity by NADH-DU oxidoreductase assay. A digest of the protocol:
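Bovine heart submitochondrial particles (SMP) at 30 µg protein/ml. 50 µM decyl ubiquinone is the acceptor. SMP are preincubated with the HU for 5 min, then 50 µM NADH is added. NADH oxidation is read at 340 nm, 30 °C. IC50 from two independent experiments.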
On to `COC1=C(OC)C(=O)C(CCCCCCN(C)C(=O)c2ccc(Oc3ccc(C(C)(C)C)cc3)cc2)=C(C)C1=O`, for which the IC50 (usually the concentration that gives 50% inhibition) came to 0.61 µM.
Regarding `CCCCc1ccc(Oc2ccc(C(=O)N(C)CC3=C(C)C(=O)C(OC)=C(OC)C3=O)cc2)cc1`, the IC50 was found to be 0.84 µM.
Consider `COC1=C(OC)C(=O)C(CNC(=O)c2ccc(Oc3ccc(C(C)(C)C)cc3)cc2)=C(C)C1=O`, for which the IC50 came to 0.53 µM.
The same measure, in the same setting: the same measure for `COC1=C(OC)C(=O)C(CCN(C)C(=O)c2ccc(Oc3ccc(C(C)(C)C)cc3)cc2)=C(C)C1=O`: 0.76 µM; for `CCCCCCCCCCC(=O)N(C)CC1=C(C)C(=O)C(OC)=C(OC)C1=O`: 6.2 µM.
Turning to `COC1=C(OC)C(=O)C(CN(C)C(=O)c2ccc(Oc3ccc(C(C)(C)C)cc3)cc2)=C(C)C1=O`, the IC50 was found to be 0.088 µM.
Same read-out and setting: with `COC1=C(OC)C(=O)C(CC(=O)N(C)c2ccc(Oc3ccc(C(C)(C)C)cc3)cc2)=C(C)C1=O` the figure was 2 µM.
Turning to `CCN(CC1=C(C)C(=O)C(OC)=C(OC)C1=O)C(=O)c1ccc(Oc2ccc(C(C)(C)C)cc2)cc1`, the IC50 came out at 0.63 µM.

Another assay has as its target T1, NADH-ubiquinone oxidoreductase chain 1. The experiment in a line: Inhibition of Bos taurus (bovine) mitochondrial complex 1 assessed as reduction in enzyme activity by NADH-DB oxidoreductase assay.
Consider `COC1=C(OC)C(=O)C(CCCCCCN(C)C(=O)c2ccc(Oc3ccc(C(C)(C)C)cc3)cc2)=C(C)C1=O`, for which the IC50 is 1.1 µM.
As to `CN(C)C(=O)c1ccc(Oc2ccc(C(C)(C)C)cc2)cc1`, the IC50 came to 0.65 µM.
For the molecule `CCCCc1ccc(Oc2ccc(C(=O)N(C)CC3=C(C)C(=O)C(OC)=C(OC)C3=O)cc2)cc1`, the IC50 was determined as 0.97 µM.
Consider `COC1=C(OC)C(=O)C(CNC(=O)c2ccc(Oc3ccc(C(C)(C)C)cc3)cc2)=C(C)C1=O`, for which the IC50 amounted to 0.34 µM.
Still for that read-out and setting: with `COC1=C(OC)C(=O)C(CCN(C)C(=O)c2ccc(Oc3ccc(C(C)(C)C)cc3)cc2)=C(C)C1=O` the figure was 0.47 µM; with `C/C=C(\C)[C@H](O)[C@H](C)/C=C(C)/C=C/C/C(C)=C/Cc1nc(OC)c(OC)c(O)c1C` [PIERICIDIN A], 0.003 µM.
`CCCCCCCCCCC(=O)N(C)CC1=C(C)C(=O)C(OC)=C(OC)C1=O`: the IC50 stood at 11.8 µM.
With `COC1=C(OC)C(=O)C(CN(C)C(=O)c2ccc(Oc3ccc(C(C)(C)C)cc3)cc2)=C(C)C1=O`, the IC50 is 0.077 µM.
Still for that read-out and setting: the same measure for `COC1=C(OC)C(=O)C(CC(=O)N(C)c2ccc(Oc3ccc(C(C)(C)C)cc3)cc2)=C(C)C1=O`: 1.8 µM.
In the case of `CCN(CC1=C(C)C(=O)C(OC)=C(OC)C1=O)C(=O)c1ccc(Oc2ccc(C(C)(C)C)cc2)cc1`, the IC50 was 0.37 µM.
